Data set [1] deals with Rattus norvegicus. Kind of data set: Evaluated for the distribution of radioactivity in tissues of female Fischer rats blood after 5 minutes intravenous administration; dose/g, range 0.27-0.33. Type of data set: ADME, organism-based. The settings on record: in vivo.
Data set [2] deals with Rattus norvegicus. Kind of data set: Evaluated for the distribution of radioactivity in tissues of female Fischer rats liver after 30 minutes intravenous administration; dose/g, range 0.55-0.71. It counts as ADME, organism-based. The settings on record: in vivo, 0.5 h.
In data set [3] the test system is Rattus norvegicus. Kind of data set: Evaluated for the distribution of radioactivity in tissues of female Fischer rats lungs after 60 minutes intravenous administration; dose/g, range 1.07-1.26. It counts as ADME, organism-based, Lung. Conditions: in vivo, 1 h. In short, it runs like this: (§1)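 Female Fischer 344 rats (10-12 weeks, 170-200 g), fed ad libitum, got a single iv tail-vein injection under ether anaesthesia of the 125I-labelled cation (2.85-8.38 μCi). The tracer was dissolved in Me2SO, diluted with saline to 1% Me2SO and filtered. At the set times rats were killed by cervical fracture and blood taken by cardiac puncture. Organs were rinsed, blotted, weighed and gamma-counted against injectate standards. Results are %dose/g, mean and range, n=5. Thyroid weight was taken as 7.5 mg/100 g body weight.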

For data set [4], the system named is Rattus norvegicus. Kind of data set: Evaluated for the distribution of radioactivity in tissues of female Fischer rats thyroid after 60 minutes intravenous administration; dose/g, range 26-42. Type of data set: ADME, organism-based, Thyroid gland. Conditions: in vivo, 1 h. In short, it runs like this:
as §1

Data set [5] deals with Rattus norvegicus. Kind of data set: Evaluated for the distribution of radioactivity in tissues of female Fischer rats kidneys after 5 minutes intravenous administration; dose/g, range 1.04-2.56. Type of data set: ADME, organism-based, Kidney. Conditions: in vivo.
In data set [6] the test system is Rattus norvegicus. Kind of data set: Evaluated for the distribution of radioactivity in tissues of female Fischer rats blood after 30 minutes intravenous administration; dose/g, range 0.10-0.13. The settings on record: in vivo, 0.5 h. It counts as ADME, organism-based.
The subject of data set [7] is Rattus norvegicus. Kind of data set: Evaluated for the distribution of radioactivity in tissues of female Fischer rats heart after 60 minutes intravenous administration; dose/g, range 3.51-5.44. Type of data set: ADME, organism-based. Conditions: in vivo, 1 h.
For data set [8], the system named is Rattus norvegicus. Kind of data set: Evaluated for the distribution of radioactivity in tissues of female Fischer rats thyroid after 5 minutes intravenous administration; dose/g, range 26-49. It counts as ADME, organism-based, Thyroid gland. The settings on record: in vivo.
In data set [9] the test system is Rattus norvegicus. Kind of data set: Evaluated for the distribution of radioactivity in tissues of female Fischer rats heart after 30 minutes intravenous administration; dose/g, range 3.17-4.70. Type of data set: ADME, organism-based. Conditions: in vivo, 0.5 h.
Data set [10] relates to Rattus norvegicus. Kind of data set: Evaluated for the distribution of radioactivity in tissues of female Fischer rats blood after 60 minutes intravenous administration; dose/g, range 0.12-0.14. It counts as ADME, organism-based. The settings on record: in vivo, 1 h.
The subject of data set [11] is Rattus norvegicus. Kind of data set: Evaluated for the distribution of radioactivity in tissues of female Fischer rats kidneys after 30 minutes intravenous administration; dose/g, range 8.28-10.72. Type of data set: ADME, organism-based, Kidney. The settings on record: in vivo, 0.5 h.
The test system of data set [12] is Rattus norvegicus. Kind of data set: Evaluated for the distribution of radioactivity in tissues of female Fischer rats kidneys after 60 minutes intravenous administration; dose/g, range 5.67-8.41. Type of data set: ADME, organism-based, Kidney. Conditions: in vivo, 1 h.
For data set [13], the system named is Rattus norvegicus. Kind of data set: Evaluated for the distribution of radioactivity in tissues of female Fischer rats liver after 60 minutes intravenous administration; dose/g, range 0.44-0.54. Type of data set: ADME, organism-based. Conditions: in vivo, 1 h. In short, it runs like this:
as §1

Data set [14] concerns Rattus norvegicus. Kind of data set: Evaluated for the distribution of radioactivity in tissues of female Fischer rats lungs after 30 minutes intravenous administration; dose/g, range 0.91-1.74. It counts as ADME, organism-based, Lung. Conditions: in vivo, 0.5 h.
The subject of data set [15] is Rattus norvegicus. Kind of data set: Evaluated for the distribution of radioactivity in tissues of female Fischer rats thyroid after 30 minutes intravenous administration; dose/g, range 26-40. Type of data set: ADME, organism-based, Thyroid gland. Conditions: in vivo, 0.5 h.
The subject of data set [16] is Rattus norvegicus. Kind of data set: Evaluated for the distribution of radioactivity in tissues of female Fischer rats lungs after 5 minutes intravenous administration; dose/g, range 1.41-2.17. Type of data set: ADME, organism-based, Lung. Conditions: in vivo.
The test system of data set [17] is Rattus norvegicus. Kind of data set: Evaluated for the distribution of radioactivity in tissues of female Fischer rats liver after 5 minutes intravenous administration; dose/g, range 1.04-2.56. The settings on record: in vivo. Type of data set: ADME, organism-based.
For data set [18], the system named is Rattus norvegicus. Kind of data set: Evaluated for the distribution of radioactivity in tissues of female Fischer rats heart after 5 minutes intravenous administration; dose/g, range 3.80-5.74. Type of data set: ADME, organism-based. The settings on record: in vivo.
Data set [19] deals with Rattus norvegicus. Kind of data set: Evaluated for the distribution of radioactivity in tissues of female Fischer rats heart after 60 minutes intravenous administration; dose/g, range 1.93-3.58. The settings on record: in vivo, 1 h. Type of data set: ADME, organism-based.
Data set [20] relates to Rattus norvegicus. Kind of data set: Evaluated for the distribution of radioactivity in tissues of female Fischer rats kidneys after 30 minutes intravenous administration; dose/g, range 7.21-7.95. Type of data set: ADME, organism-based, Kidney. Conditions: in vivo, 0.5 h.
The test system of data set [21] is Rattus norvegicus. Kind of data set: Evaluated for the distribution of radioactivity in tissues of female Fischer rats liver after 5 minutes intravenous administration; dose/g, range 3.12-4.56. Type of data set: ADME, organism-based. The settings on record: in vivo. Summed up:
as §1

The test system of data set [22] is Rattus norvegicus. Kind of data set: Evaluated for the distribution of radioactivity in tissues of female Fischer rats blood after 5 minutes intravenous administration; dose/g, range 0.40-0.45. Type of data set: ADME, organism-based. Conditions: in vivo.
For data set [23], the system named is Rattus norvegicus. Kind of data set: Evaluated for the distribution of radioactivity in tissues of female Fischer rats lungs after 30 minutes intravenous administration; dose/g, range 0.83-1.21. Conditions: in vivo, 0.5 h. Type of data set: ADME, organism-based, Lung. Summed up: as §1
The subject of data set [24] is Rattus norvegicus. Kind of data set: Evaluated for the distribution of radioactivity in tissues of female Fischer rats thyroid after 30 minutes intravenous administration; dose/g, range 19-24. Type of data set: ADME, organism-based, Thyroid gland. The settings on record: in vivo, 0.5 h. Summed up:
as §1

The subject of data set [25] is Rattus norvegicus. Kind of data set: Evaluated for the distribution of radioactivity in tissues of female Fischer rats blood after 60 minutes intravenous administration; dose/g, range 0.13-0.15. It counts as ADME, organism-based. Conditions: in vivo, 1 h.
Data set [26] deals with Rattus norvegicus. Kind of data set: Evaluated for the distribution of radioactivity in tissues of female Fischer rats kidneys after 5 minutes intravenous administration; dose/g, range 14.4-20.1. It counts as ADME, organism-based, Kidney. Conditions: in vivo.
The subject of data set [27] is Rattus norvegicus. Kind of data set: Evaluated for the distribution of radioactivity in tissues of female Fischer rats thyroid after 5 minutes intravenous administration; dose/g, range 13-18. Type of data set: ADME, organism-based, Thyroid gland. The settings on record: in vivo. In short, it runs like this: as §1
Data set [28] has as its system Rattus norvegicus. Kind of data set: Evaluated for the distribution of radioactivity in tissues of female Fischer rats lungs after 5 minutes intravenous administration; dose/g, range 0.96-1.35. Type of data set: ADME, organism-based, Lung. The settings on record: in vivo. Summed up: as §1
In data set [29] the test system is Rattus norvegicus. Kind of data set: Evaluated for the distribution of radioactivity in tissues of female Fischer rats heart after 5 minutes intravenous administration.; dose/g, range 2.20-2.97. Type of data set: ADME, organism-based. Conditions: in vivo.
Data set [30] deals with Rattus norvegicus. Kind of data set: Evaluated for the distribution of radioactivity in tissues of female Fischer rats liver after 60 minutes intravenous administration; dose/g, range 0.73-1.19. It counts as ADME, organism-based. The settings on record: in vivo, 1 h. Summed up:
as §1

The test system of data set [31] is Rattus norvegicus. Kind of data set: Evaluated for the distribution of radioactivity in tissues of female Fischer rats kidneys after 60 minutes intravenous administration; dose/g, range 4.62-5.60. Type of data set: ADME, organism-based, Kidney. The settings on record: in vivo, 1 h.
Data set [32] concerns Rattus norvegicus. Kind of data set: Evaluated for the distribution of radioactivity in tissues of female Fischer rats thyroid after 60 minutes intravenous administration; dose/g, range 35-53. It counts as ADME, organism-based, Thyroid gland. The settings on record: in vivo, 1 h. In short, it runs like this: as §1
Data set [33] concerns Rattus norvegicus. Kind of data set: Evaluated for the distribution of radioactivity in tissues of female Fischer rats liver after 30 minutes intravenous administration; dose/g, range 1.51-2.23. It counts as ADME, organism-based. Conditions: in vivo, 0.5 h.
The test system of data set [34] is Rattus norvegicus. Kind of data set: Evaluated for the distribution of radioactivity in tissues of female Fischer rats blood after 30 minutes intravenous administration; dose/g, range 0.19-0.24. Type of data set: ADME, organism-based. Conditions: in vivo, 0.5 h.
The subject of data set [35] is Rattus norvegicus. Kind of data set: Evaluated for the distribution of radioactivity in tissues of female Fischer rats heart after 30 minutes intravenous administration; dose/g, range 1.39-2.43. The settings on record: in vivo, 0.5 h. Type of data set: ADME, organism-based.
The test system of data set [36] is Rattus norvegicus. Kind of data set: Evaluated for the distribution of radioactivity in tissues of female Fischer rats lungs after 60 minutes intravenous administration; dose/g, range 0.81-1.13. It counts as ADME, organism-based, Lung. Conditions: in vivo, 1 h. Summed up: as §1

Structures are written as SMILES.

Regarding `I/C=C/CCC[P+](c1ccccc1)(c1ccccc1)c1ccccc1.[I-]`, the Distribution in the data set on Rattus norvegicus [1] turned out to be 0.29%; in the data set on Rattus norvegicus [2], 0.62%; in the data set on Rattus norvegicus [3] it was 1.18%; with Rattus norvegicus [4], 33%; in the data set on Rattus norvegicus [5], 1.48%; with Rattus norvegicus [6] it was 0.12%. Moreover, the Distribution in the data set with Rattus norvegicus [7] was determined as 4.19%; with Rattus norvegicus [8], 37%; with Rattus norvegicus [9], 3.99%; in the data set on Rattus norvegicus [10], 0.14%; with Rattus norvegicus [11] it was 9.36%; with Rattus norvegicus [12], 6.8%. For the same compound, the Distribution is given as 0.49% in the data set with Rattus norvegicus [13]; 1.28% in the data set with Rattus norvegicus [14]; 31% with Rattus norvegicus [15]; 1.72% with Rattus norvegicus [16]; 1.48% in the data set with Rattus norvegicus [17]; 4.4% with Rattus norvegicus [18].

For `CCCCCCCC[P+](C)(C)CCC/C=C/I.[I-]`, the Distribution turned out to be 2.73% in the data set on Rattus norvegicus [19]; 7.51% with Rattus norvegicus [20]; 3.72% with Rattus norvegicus [21]; 0.42% in the data set on Rattus norvegicus [22]; 1.05% in the data set with Rattus norvegicus [23]; 21% in the data set with Rattus norvegicus [24]. Also, the Distribution in the data set on Rattus norvegicus [25] came to 0.14%; with Rattus norvegicus [26], 17.54%; in the data set on Rattus norvegicus [27], 16%; with Rattus norvegicus [28], 1.18%; in the data set on Rattus norvegicus [29] it was 2.51%; in the data set on Rattus norvegicus [30], 0.93%. Also, the Distribution is on record as 5.15% in the data set on Rattus norvegicus [31]; 41% with Rattus norvegicus [32]; 1.84% with Rattus norvegicus [33]; 0.22% in the data set on Rattus norvegicus [34]; 1.95% in the data set on Rattus norvegicus [35]; 0.95% in the data set on Rattus norvegicus [36].

These data come from ChEMBL document CHEMBL1122900, “Effects of alkyl and aryl substitution on the myocardial specificity of radioiodinated phosphonium, arsonium, and ammonium cations” (J Med Chem, 1985).
